{"source": "ChEMBL document CHEMBL1153624", "about": "“Cyclic phosphoramidates as prodrugs of 2'-C-methylcytidine” (Eur J Med Chem, 2009)", "key": {"Hepatitis C virus": {"test_system": "Hepatitis C virus", "experiment": "Antiviral activity against HCV infected in human HuH7 cells by cell-based subgenomic replicon assay", "assay_type": "functional, organism-based, Hepacivirus hominis, Huh-7", "outline": "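HCV subgenomic replicon assay in HUH-7 cells, run in 10% fetal cow serum. Cytotoxicity was read in parallel as the prodrug concentration reducing cell viability by 50%.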"}, "[1]": {"experiment": "Metabolic stability in sc dosed hamster liver assessed as formation of 2'-C-methylcytidine triphosphate ((2R,3R,4R,5R)-5-(4-amino-2-oxopyrimidin-1(2H)-yl)-3,4-dihydroxy-4-methyltetrahydrofuran-2-yl)methyl tetrahydrogen triphosphate at 1.5 umol after 6 hrs", "assay_type": "ADME, organism-based", "details": "cricetinae, in vivo", "outline": "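Hamsters received a single subcutaneous dose of compound formulated in PEG. Liver was collected at 6 h and intracellular 2'-C-methylcytidine triphosphate quantified as nmol/g tissue (LLOQ 0.2 nmol/g).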"}, "[2]": {"experiment": "Cytotoxicity against human HuH7 cells assessed as cell viability", "assay_type": "cell-based, Huh-7", "outline": "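Cytotoxicity measured in HUH-7 cells carrying the HCV subgenomic replicon. The value is the prodrug concentration that reduces cell viability by 50%.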"}, "[3]": {"experiment": "Metabolic stability in po dosed hamster liver assessed as 2'-C-methylcytidine triphosphate ((2R,3R,4R,5R)-5-(4-amino-2-oxopyrimidin-1(2H)-yl)-3,4-dihydroxy-4-methyltetrahydrofuran-2-yl)methyl tetrahydrogen triphosphate level at 30.3 umol", "assay_type": "ADME, organism-based", "details": "cricetinae, in vivo"}, "Plasma": {"test_system": "Plasma", "experiment": "Stability in human plasma assessed as 2'-C-methylcytidine triphosphate ((2R,3R,4R,5R)-5-(4-amino-2-oxopyrimidin-1(2H)-yl)-3,4-dihydroxy-4-methyltetrahydrofuran-2-yl)methyl tetrahydrogen triphosphate level", "assay_type": "ADME, cell-free", "outline": "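Prodrug stability was measured in human plasma and scored as the fraction of dose remaining over time: stable; 80% of dose left after 2 h; 30% left after 1 h; 0% left after 18 min.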"}}}
{"smiles": "CCCCCCOCCOC(=O)[C@H](C)NP1(=O)OC[C@H]2O[C@@H](n3ccc(N)nc3=O)[C@](C)(O)[C@@H]2O1", "note": "(stereo partly specified)", "values": [{"measurement": "EC50", "setting": "Hepatitis C virus; Hepatitis C virus, Huh-7", "result": 14, "unit": "µM"}, {"measurement": "Activity", "setting": "[1]", "result": 2.6, "unit": "nmol/g"}]}
{"smiles": "CCOC(=O)[C@H](CC(C)C)NP1(=O)OC[C@H]2O[C@@H](n3ccc(N)nc3=O)[C@](C)(O)[C@@H]2O1", "note": "(stereo partly specified)", "values": [{"measurement": "EC50", "setting": "Hepatitis C virus; Hepatitis C virus, Huh-7", "result": "> 50", "unit": "µM"}]}
{"smiles": "C[C@H](NP1(=O)OC[C@H]2O[C@@H](n3ccc(N)nc3=O)[C@](C)(O)[C@@H]2O1)C(=O)OC(C)(C)C", "note": "(stereo partly specified)", "values": [{"measurement": "EC50", "setting": "Hepatitis C virus; Hepatitis C virus, Huh-7", "result": "> 20", "unit": "µM"}]}
{"smiles": "C[C@H](NP1(=O)OC[C@H]2O[C@@H](n3ccc(N)nc3=O)[C@](C)(O)[C@@H]2O1)C(=O)OC1CCCCCC1", "note": "(stereo partly specified)", "values": [{"measurement": "EC50", "setting": "Hepatitis C virus; Hepatitis C virus, Huh-7", "result": "> 10", "unit": "µM"}, {"measurement": "Activity", "setting": "[1]", "result": 10.3, "unit": "nmol/g"}]}
{"smiles": "CCOC(=O)[C@H](C)N[P@]1(=O)OC[C@H]2O[C@@H](n3ccc(N)nc3=O)[C@](C)(O)[C@@H]2O1", "values": [{"measurement": "CC50", "setting": "[2]", "result": "> 100", "unit": "µM"}, {"measurement": "EC50", "setting": "Hepatitis C virus; Hepatitis C virus, Huh-7", "result": 4, "unit": "µM"}]}
{"smiles": "CCC(CC)COC(=O)[C@H](C)NP1(=O)OC[C@H]2O[C@@H](n3ccc(N)nc3=O)[C@](C)(O)[C@@H]2O1", "note": "(stereo partly specified)", "values": [{"measurement": "EC50", "setting": "Hepatitis C virus; Hepatitis C virus, Huh-7", "result": "> 20", "unit": "µM"}, {"measurement": "Activity", "setting": "[1]", "result": 8.9, "unit": "nmol/g"}]}
{"smiles": "CCOC(=O)[C@H](C)N[P@@]1(=O)OC[C@H]2O[C@@H](n3ccc(N)nc3=O)[C@](C)(O)[C@@H]2O1", "values": [{"measurement": "CC50", "setting": "[2]", "result": "> 100", "unit": "µM"}, {"measurement": "EC50", "setting": "Hepatitis C virus; Hepatitis C virus, Huh-7", "result": "> 20", "unit": "µM"}]}
{"smiles": "CCOC(=O)[C@H](CC)NP1(=O)OC[C@H]2O[C@@H](n3ccc(N)nc3=O)[C@](C)(O)[C@@H]2O1", "note": "(stereo partly specified)", "values": [{"measurement": "EC50", "setting": "Hepatitis C virus; Hepatitis C virus, Huh-7", "result": 5.6, "unit": "µM"}, {"measurement": "Activity", "setting": "[3]", "result": "< 0.2", "unit": "nmol/g"}, {"measurement": "Stability", "setting": "Plasma", "result": "Stable"}]}
{"smiles": "CCC[C@H](NP1(=O)OC[C@H]2O[C@@H](n3ccc(N)nc3=O)[C@](C)(O)[C@@H]2O1)C(=O)OCC", "note": "(mixture of isomers)", "values": [{"measurement": "EC50", "setting": "Hepatitis C virus; Hepatitis C virus, Huh-7", "result": "> 20", "unit": "µM"}]}
{"smiles": "C[C@H](NP1(=O)OC[C@H]2O[C@@H](n3ccc(N)nc3=O)[C@](C)(O)[C@@H]2O1)C(=O)OC1CCCC1", "note": "(mixture of isomers)", "values": [{"measurement": "EC50", "setting": "Hepatitis C virus; Hepatitis C virus, Huh-7", "result": "> 20", "unit": "µM"}]}
{"smiles": "CC(C)CCOC(=O)[C@H](C)NP1(=O)OC[C@H]2O[C@@H](n3ccc(N)nc3=O)[C@](C)(O)[C@@H]2O1", "note": "(stereo in doubt)", "values": [{"measurement": "EC50", "setting": "Hepatitis C virus; Hepatitis C virus, Huh-7", "result": "> 20", "unit": "µM"}]}
{"smiles": "CCCCOC(=O)[C@H](C)NP1(=O)OC[C@H]2O[C@@H](n3ccc(N)nc3=O)[C@](C)(O)[C@@H]2O1", "note": "(stereo in doubt; 10 F.E.)", "values": [{"measurement": "EC50", "setting": "Hepatitis C virus; huh-7", "result": "> 20", "unit": "µM"}]}
{"smiles": "CCCCOC(=O)[C@H](C)NP1(=O)OC[C@H]2O[C@@H](n3ccc(N)nc3=O)[C@](C)(O)[C@@H]2O1", "note": "(stereo in doubt; 10 S.E.)", "values": [{"measurement": "EC50", "setting": "Hepatitis C virus; Hepatitis C virus, Huh-7", "result": 15, "unit": "µM"}]}
{"smiles": "CCCCCCCOC(=O)[C@H](C)NP1(=O)OC[C@H]2O[C@@H](n3ccc(N)nc3=O)[C@](C)(O)[C@@H]2O1", "note": "(stereo in doubt; 12 F.E.)", "values": [{"measurement": "EC50", "setting": "Hepatitis C virus; huh-7", "result": 15, "unit": "µM"}]}
{"smiles": "CCCCCCCOC(=O)[C@H](C)NP1(=O)OC[C@H]2O[C@@H](n3ccc(N)nc3=O)[C@](C)(O)[C@@H]2O1", "note": "(stereo in doubt; 12 S.E.)", "values": [{"measurement": "EC50", "setting": "Hepatitis C virus; Hepatitis C virus, Huh-7", "result": 10.5, "unit": "µM"}, {"measurement": "Activity", "setting": "[1]", "result": 5.9, "unit": "nmol/g"}]}
{"smiles": "C[C@H](NP1(=O)OC[C@H]2O[C@@H](n3ccc(N)nc3=O)[C@](C)(O)[C@@H]2O1)C(=O)OC1CCCCC1", "note": "(stereo in doubt; 14 F.E.)", "values": [{"measurement": "EC50", "setting": "Hepatitis C virus; Hepatitis C virus, Huh-7", "result": "> 20", "unit": "µM"}]}
{"smiles": "COCCCOC(=O)[C@H](C)NP1(=O)OC[C@H]2O[C@@H](n3ccc(N)nc3=O)[C@](C)(O)[C@@H]2O1", "note": "(stereo in doubt; 16 F.E.)", "values": [{"measurement": "EC50", "setting": "Hepatitis C virus; huh-7", "result": "> 20", "unit": "µM"}]}
{"smiles": "COCCCOC(=O)[C@H](C)NP1(=O)OC[C@H]2O[C@@H](n3ccc(N)nc3=O)[C@](C)(O)[C@@H]2O1", "note": "(stereo in doubt; 16 S.E.)", "values": [{"measurement": "EC50", "setting": "Hepatitis C virus; Hepatitis C virus, Huh-7", "result": 28, "unit": "µM"}]}
{"smiles": "CCCC(CCC)COC(=O)[C@H](C)NP1(=O)OC[C@H]2O[C@@H](n3ccc(N)nc3=O)[C@](C)(O)[C@@H]2O1", "note": "(stereo in doubt; 20 F.E.)", "values": [{"measurement": "EC50", "setting": "Hepatitis C virus; huh-7", "result": "> 20", "unit": "µM"}]}
{"smiles": "CCCC(CCC)COC(=O)[C@H](C)NP1(=O)OC[C@H]2O[C@@H](n3ccc(N)nc3=O)[C@](C)(O)[C@@H]2O1", "note": "(stereo in doubt; 20 S.E.)", "values": [{"measurement": "EC50", "setting": "Hepatitis C virus; Hepatitis C virus, Huh-7", "result": 14, "unit": "µM"}]}
{"smiles": "CC(C)[C@H](N)C(=O)O[C@@H]1[C@@H](CO)O[C@@H](n2ccc(N)nc2=O)[C@]1(C)O", "note": "[VALOPICITABINE]", "values": [{"measurement": "CC50", "setting": "[2]", "result": "> 100", "unit": "µM"}, {"measurement": "EC50", "setting": "Hepatitis C virus; Hepatitis C virus, Huh-7", "result": 7.6, "unit": "µM"}, {"measurement": "Activity", "setting": "[1]", "result": "< 0.2", "unit": "nmol/g"}]}
